The source of these data is article PMC10213863 (Cell Reports Medicine, 2023).

Where two headings read alike, the source gives them in different places.

Data set [1] concerns immune-complex stimulated ISG panel in PBMCs. The data set is described as follows: Five-gene ISG panel in PBMCs stimulated with SLE immune complexes. To be noted: HCQ 1 μM. Type of data set: cell-based, human. Put shortly:
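PBMCs were pre-treated 30 min with test compound, HCQ or 0.1% DMSO, then stimulated 20 h with SLE serum pre-complexed with U-937 necrotic extract. RNA was extracted and ISGs quantified by qRT-PCR with the 2−ΔΔCt method against 18S rRNA, using biological replicates. Global ISG induction was derived by normalizing each ISG's relative induction to 100%.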

The subject of data set [2] is ssRNA driven IFN transcripts in human PBMCs. The data set is described as follows: ISG expression in human PBMCs stimulated with ssRNA. To be noted: HCQ vs MHV370. Type of data set: cell-based. In outline:
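PBMCs were pre-incubated 30 min with test compound or HCQ, then stimulated with ssRNA at doses from earlier work. RNA was extracted, and ISG transcripts were quantified by qRT-PCR with the 2−ΔΔCt method against 18S rRNA, using biological replicates. Each ISG's induction was normalized to 100% to give a panel signature.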

In data set [3] the test system is SLE immune-complex-driven IFN-α response in PBMCs. The data set is described as follows: IFN-α release from PBMCs stimulated with SLE patient sera immune complexes. Type of data set: cell-based, human.
The subject of data set [4] is IFN-α accelerated NZB/W F1 model. To be noted: cited from earlier work.
The subject of data set [5] is SLE patients. To be noted: cited from earlier work.
Data set [6] has as its system SLE patients. To be noted: BLISS trial, cited from earlier work.

As to `CCN(CCO)CCCC(C)Nc1ccnc2cc(Cl)ccc12` (stereo not drawn) [HCQ, hydroxychloroquine, reference compound], the “expression of a five-panel ISG signature” value in data set [1] is on record as “only mildly effective”. In addition, the “fold less potent antagonist of ISG expression than MHV370” value in data set [2] is reported as 3,300 fold. Moreover, in data set [3] (HCQ 1 μM (matched steady-state blood exposure of SLE patients), PBMCs), the “inhibition of immune-complex-driven IFN-α responses by serum category” value is listed as “strongest inhibition of IFN-α responses elicited by dsDNA immune complexes”. Besides, the “fold lower potency than MHV370, immune-complex-induced IFN-α” value in data set [3] (HCQ vs MHV370) was “approximately 1,000 fold”.
For `N#Cc1ccc(N2C[C@H](N)C[C@H](C(F)(F)F)C2)c2cccnc12` [M5049], the “efficacy in IFN-α accelerated NZB/W F1 model” value in data set [4] is “showed efficacy”.
On to “anifrolumab: antibody drug which interferes with type I IFN signaling”, for which the “herpes virus infections in treated patients” value in the data set with SLE patients [5] is given as “increased”. Also, in the data set on SLE patients [5] (one of two phase 3 studies), the “predefined endpoint in phase 3 studies” value is “failed to reach its predefined endpoint”.
As for “belimumab: antibody drug which interferes with B cell expansion”, the “SRI (SLE responder index) response rate above placebo” value with SLE patients [6] (1 mg/kg) is given as 7%; with SLE patients [6] (10 mg/kg) it was 14%.
